Screens as filed in PubChem.
VIM-2 inh: inhibitors of Pseudomonas aeruginosa VIM-2 metallo-beta-lactamase. AID 1527. purified VIM-2, nitrocefin hydrolysis, epi-absorbance fluorescence. inhibition, % at 5.6 µM. hit rate 0.89% among 290,000;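 active means inhibition above the mean of all tested compounds plus 3 SD, cutoff set per screening run, cut at about 7.5% in these data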;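 further: red hydrolysis product quenches plate fluorescence so inhibitors raise well fluorescence; 0% = enzyme with DMSO and 100% = DMSO without enzyme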
p-CIP stab down: compounds decreasing mouse p/CIP protein stability. Q05BA5. F442A p/CIP-EGFP cells, EGFP fluorescence, 16 h. decrease of EGFP signal, % at 10 µM. hit rate 0.01% among 290,000. AID 1984;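 active means EGFP signal decrease of at least 30% at 10 µM or well 3 SD below plate mean, unless failing retest; inactive means the rest, including hits failing retest or dose response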
Target sequence (Q05BA5 1-1403): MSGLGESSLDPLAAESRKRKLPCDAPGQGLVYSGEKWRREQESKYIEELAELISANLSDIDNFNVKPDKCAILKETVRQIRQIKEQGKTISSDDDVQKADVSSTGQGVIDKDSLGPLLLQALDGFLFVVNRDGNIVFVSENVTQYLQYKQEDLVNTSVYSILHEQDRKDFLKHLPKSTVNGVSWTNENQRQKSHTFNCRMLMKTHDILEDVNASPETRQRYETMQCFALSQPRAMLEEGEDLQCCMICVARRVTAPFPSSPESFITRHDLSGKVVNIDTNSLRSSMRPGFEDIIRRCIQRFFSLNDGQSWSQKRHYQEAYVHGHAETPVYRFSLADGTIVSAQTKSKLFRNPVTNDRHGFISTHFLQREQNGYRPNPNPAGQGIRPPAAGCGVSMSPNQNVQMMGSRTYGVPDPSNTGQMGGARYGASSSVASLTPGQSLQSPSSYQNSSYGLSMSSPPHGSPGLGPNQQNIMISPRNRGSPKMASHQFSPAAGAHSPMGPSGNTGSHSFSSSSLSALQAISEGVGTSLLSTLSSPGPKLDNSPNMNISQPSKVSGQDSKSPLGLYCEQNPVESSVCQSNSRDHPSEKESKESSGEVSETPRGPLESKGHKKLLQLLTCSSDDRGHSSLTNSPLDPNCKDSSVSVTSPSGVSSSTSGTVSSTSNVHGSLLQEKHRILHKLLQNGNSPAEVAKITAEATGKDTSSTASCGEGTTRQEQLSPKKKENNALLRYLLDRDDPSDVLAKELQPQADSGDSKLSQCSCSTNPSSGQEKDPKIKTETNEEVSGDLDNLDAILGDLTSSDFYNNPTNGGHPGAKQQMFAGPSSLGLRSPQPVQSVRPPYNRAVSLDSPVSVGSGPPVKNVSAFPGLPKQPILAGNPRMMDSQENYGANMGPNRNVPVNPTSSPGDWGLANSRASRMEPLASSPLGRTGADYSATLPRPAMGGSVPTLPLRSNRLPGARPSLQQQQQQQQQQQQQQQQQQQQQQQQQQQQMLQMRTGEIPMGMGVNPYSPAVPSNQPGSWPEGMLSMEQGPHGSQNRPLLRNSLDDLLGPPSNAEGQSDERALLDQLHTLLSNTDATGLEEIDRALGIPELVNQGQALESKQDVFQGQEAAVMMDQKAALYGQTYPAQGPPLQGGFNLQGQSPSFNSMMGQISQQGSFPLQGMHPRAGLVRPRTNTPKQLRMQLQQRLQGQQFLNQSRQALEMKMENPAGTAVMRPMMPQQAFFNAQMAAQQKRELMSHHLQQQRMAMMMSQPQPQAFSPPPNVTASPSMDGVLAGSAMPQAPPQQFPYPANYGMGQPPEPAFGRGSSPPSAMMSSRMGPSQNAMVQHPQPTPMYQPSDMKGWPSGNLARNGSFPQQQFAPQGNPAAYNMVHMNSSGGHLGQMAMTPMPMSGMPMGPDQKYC
CTSL1 counter: blocks F. hepatica cathepsin L1 in PFM18AAP counter-screen; recombinant F. hepatica cathepsin L1, Z-Leu-Arg-MCA fluorescence; inhibition, % at 5.96 µM; hit rate 0.49% among 300,000; AID 1906;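 active means inhibition above the mean of all tested compounds plus 3 SD, set per screening campaign, cut at about 17% in these data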;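 further: 0% = plate median of test compound wells and 100% = 1 µM Z-Phe-Ala-diazomethylketone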
SUMO HTRF inh: SUMOylation inhibition; inhibition, % at 35 µM; HTRF SUMOylation assay, SAE1/SAE2 + UBC9, in vitro; AID 2006; hit rate 0.36% among 290,000; in the data active means inhibition above about 50%, passing the limit was not always enough
IMP-1 inhibitor: blocks Pseudomonas aeruginosa IMP-1 metallo-beta-lactamase; purified IMP-1, nitrocefin hydrolysis, epi-absorbance fluorescence; AID 1556; inhibition, % at 5.6 µM; hit rate 0.45% among 290,000;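 active means inhibition above the mean plus 3 SD of all compounds in the same screening run, cut at about 4.5% in these data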;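 further: 0% = IMP-1 with DMSO and 100% = DMSO wells lacking enzyme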
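System: Purified IMP-1 | Read-out basis: Percent enzyme inhibition | Controls: IMP-1 with DMSO as 0%, enzyme-free DMSO as 100% | Replicates: One well per compound | Doses: 5.6 µM nominal single concentration | Detection: Epi-absorbance fluorescence, 480 nm excitation, 530 nm emission | Incubation: 25 °C, 15 min preincubation, 25 min reaction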
T cell modulator: T cell immune modulators affecting CD8 T cell-vesicle binding; 2C CD8+ T cell-vesicle binding, flow cytometry; stronger effect = lower value; response (vesicle binding), % at 7 µM; hit rate 0.068% among 330,000; AID 2052;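 active means response, share of CD8 T cells binding vesicles, and their 90th percentile fluorescence all below set limits, cut at about 80% in these data, passing the limit was not always enough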;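 further: values below 100% mean blocked vesicle binding to the CD8+ T cells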
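Assay system: 2C TCR transgenic mouse naive CD8+ T cells, MACS-purified | Read-out: CD8+ gate FL2 mean fluorescence as % of same-row positive control | Signal: High-throughput flow cytometry with anti-B7-1 and anti-CD8 staining | Timing: Binding step 1.5 h, 37 °C, antibody labelling 20 min, ice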
Starred values were filed as active, the others as inactive; i = inactive; / = no result shown; ! = not active in a repeat. A selection: hits, their analogues and other compounds. The true share with any hit is near 1.9%.

SMILES	VIM-2 inh	p-CIP stab down	CTSL1 counter	SUMO HTRF inh	IMP-1 inhibitor	T cell modulator
O=C(O)c1cc([N+](=O)[O-])ccc1NCc1ccccc1Cl	11.3*	-3.1	-1.2	21.6	-2.6	329.6
Cc1cc(C)c(C(=O)COC(=O)c2nn(C)c(=O)c3ccccc23)cc1C	/	/	/	/	/	583.0
COc1ccc(-c2ccccc2)c2oc(-c3ccco3)cc(=O)c12	/	/	-2.5	/	/	166.4
Cc1ccc(-c2c(C(=O)Nc3ccccc3C)c(C)[nH]c(=S)c2C#N)o1	-3.8	-20.7	0.3	13.2	5.7*	408.4
CCOC(=O)C(NC(=O)c1ccc(Cl)cc1Cl)(Nc1ccc(C)cc1)C(F)(F)F (stereo not given)	-0.9	15.7	5.5	-18.2	-0.8	156.9
Cc1c(OCC(=O)N2C[C@H]3C[C@@H](C2)c2cccc(=O)n2C3)ccc2c3c(c(=O)oc12)CCCC3	5.9	5.8	-0.7	1.5	-2.6	253.2
NC(=S)N/N=C/c1cccc(/C=N/NC(N)=S)c1	-1.2	-4.4	18.1*	17.1	-2.5	143.7
COc1ccc(N2Cc3ccc(C(=O)N/N=C\c4ccc(O)cc4O)cc3C2)cc1	-1.7	-5.9	1.6	66.1*	-3.8	254.4
Cc1cc(=O)oc2c(CN(C)Cc3ccccc3)c(O)ccc12	-0.1	-12.4	7.1	36.8	-6.0	183.1
O=Cc1cc2ccccc2nc1SCc1ccc(Cl)cc1	-3.0	9.0	-0.7	-3.1	-0.1	328.0
CCc1cccc(CC)c1NC(=O)CN1C2CCCC1CC(NC(=O)Nc1cccc(OC)c1)C2 (stereo not given)	-5.6	-19.7	0.8	-3.8	-1.2	149.8
C[C@](N)(Cc1ccc(O)c(O)c1)C(=O)O	0.8	-20.0	/	90.5*	-2.8	/
Cc1ccc(C(=O)OCC(=O)NC2CCCc3ccccc32)o1 (stereo not given)	/	/	/	/	/	384
C=CCN(C(=O)CCc1ccccc1OC)c1nc(-c2ccc(S(C)(=O)=O)cc2)cs1	1.1	-13.8	-8.8	-26.0	4.6*	97.5
CC(C)Cn1c(N)c(C(=O)COC(=O)[C@H](C)NC(=O)c2ccccc2Cl)c(=O)n(C)c1=O	/	/	19.5*	/	/	294.2
NC(=O)c1cccc2ccccc12	-2.6	2.4	-3.5	2.3	-1.4	176.4
O=C(OCCN1CCOCC1)c1cccnc1	-1.0	-6.1	-0.7	9.0	8.4*!	i
Cc1[nH]n(-c2ncc(-c3ccccc3)s2)c(=O)c1C(c1ccc(Br)cc1)C(C#N)C#N (stereo not given)	-4.1	-1.1	-2.8	63.8*	-4.8	272.8
CC(C)Cn1c(=O)c2sccc2n2c(CCCC(=O)N3CCC(N4CCCCC4)CC3)nnc12	7.7*	-12.8	0.2	19.0	-2.1	219.7
CCc1cc(=O)oc2c(C)c(OC(C)C(=O)NC3CC(C)(C)NC(C)(C)C3)ccc12 (stereo not given)	8.1*	-5.9	-1.4	14.3	1.5	286.1
NS(=O)(=O)c1cc(C(=O)OCC(=O)N2CCOCC2)ccc1Cl	0.1	-7.6	-5.6	5.9	-4.0	268.8
O=C(CCN1C(=O)c2ccccc2S1(=O)=O)Nc1ccc(F)c(F)c1F	/	/	-0.7	/	/	334.5
CN(C)c1ccc(/C=C/C(=O)c2cccc(Br)c2)cc1	5.9	-18.0	1.0	21.9	8.3*	115.6
Cc1onc(-c2ccccc2)c1C(=O)NCC(=O)Nc1cc(Cl)ccc1Cl	/	/	/	/	/	574.4
CCn1c(=O)c2cc(C(=O)NC(C)C)sc2c2ccccc21	5.7	-1.4	1.9	7.6	0.0	162.6
SMILES	VIM-2 inh	p-CIP stab down	CTSL1 counter	SUMO HTRF inh	IMP-1 inhibitor	T cell modulator
CCn1c(SCC(=O)O)nnc1-c1cc2c(C)nn(-c3ccccc3)c2s1	10.2*	3.9	4.2	26.4	-3.0	/
O=C(CCl)Nc1cn(-c2ccccc2)nc1-c1ccccc1	-6.4	-19.6	82.0*	-11.2	-2.2	380.6
CCc1ccccc1NC(=O)Cn1nnc(C(=O)NCc2cccc(OC)c2)c1N	-2.4	3.5	-2.0	10.2	-2.6	407.6
O=C(NN=C1CCN(Cc2ccccc2)CC1)c1ccccc1O	-3.9	4.4	1.1	18.6	-2.8	324.3
COc1ccc(NC(=S)Nc2ccc3nsnc3c2)cc1	-3.5	2.0	98.5*	96.8	-1.4	141.6
COCCNC(=O)c1cc2c(=O)[nH]c3ccccc3c2s1	-0.4	-5.2	6.6	-3.2	-0.3	149.3
CC(C)(C)c1cc(CNC2CS(=O)(=O)C[C@@H]2O)cc(C(C)(C)C)c1O (stereo not given in full)	-0.5	0.5	0.2	-9.7	7.3*	200.4
CCn1c(=O)c2cc(C(=O)N3CCN(C)CC3)sc2c2ccccc21	9.0*	-1.2	5.2	9.4	-2.4	488.0
CCOC(=O)c1sc2nc(CSc3ccccc3)nc(N3CCC(C(N)=O)CC3)c2c1C	-2.7	40.0*	8.6	-2.2	-3.5	499.4
Cc1oc2cc(O)ccc2c(=O)c1-c1ccccc1	0.0	14.3	2.6	27.3	-1.9	112.1
Cc1cc(N/N=C/c2ccc(O)cc2)c2cccc(C)c2n1	11.8*	-3.3	2.3	0.7	-1.0	320.8
CCC(=O)NC1CCN(C(=S)NC)CC1	-2.9	-0.9	-5.5	-11.9	-0.6	260.3
CC(=O)N1c2ccc(S(=O)(=O)N(C)CC(=O)Nc3cccc(C)c3)cc2CC1C (stereo not given)	-7.6	-12.7	-0.9	/	-3.0	353.1
Cc1cc(N2CCN(c3ccccn3)CC2)n2c(nc3ccccc32)c1C#N	0.9	-6.2	/	20.1	-3.2	/
CC(=O)c1cccc(N(CC(=O)NC2CCCCC2)C(=O)CNC(=O)c2cccs2)c1	-0.8	3.0	-12.1	-21.8	0.6	187.5
CC(C)Nc1nc(Cl)nc(N(C#N)CN2C(=O)c3ccccc3S2(=O)=O)n1	3.5	-14.4	6.2	7.5	6.9*	155.9
Cc1ccc(C)c(S(=O)(=O)N2CCN(C(=O)CCCc3c[nH]c4ccccc34)CC2)c1	/	/	4.2	/	/	448.3
O=C(COC(=O)CCCN1C(=O)c2cccc3cccc(c23)C1=O)Nc1ccc(Cl)cc1	0.1	-3.6	2.8	-4.6	-3.0	219.7
O=C(COc1cc2oc(=O)c3c(c2cc1Cl)CCC3)N1C[C@H]2C[C@@H](C1)c1cccc(=O)n1C2	11.4*	-0.2	10.5	5.5	-0.1	639.8
Fc1ccc(Nc2nc(N/N=C/c3ccco3)nc(N3CCCCC3)n2)cc1	-3.6	4.3	10.3	-14.7	-4.8	351.4
CCc1cc(=O)oc2cc(C)cc(OC(C)C(=O)NC3CC(C)(C)NC(C)(C)C3)c12 (stereo not given)	1.7	0.6	1.0	17.8	-1.8	434.4
CCOC(=O)c1cc(C(=O)OCC)c(=O)[nH]c1C	-1.5	-2.7	-3.3	-3.1	-0.6	181.4
CCCc1cc(=O)[nH]c(SCC(=O)c2cc(C)n(-c3c(C)n(C)n(-c4ccccc4)c3=O)c2C)n1	-2.0	-2.4	-1.0	12.5	-1.2	360.8
Cc1nc(Cl)c(C(=O)NC(=O)NCc2ccccc2)c(C)c1Cl	-1.2	3.9	12.0	1.8	-1.6	0.0*
COc1ccc(NS(=O)(=O)c2ccc(N3CCOCC3)c(NC(=O)c3ccc(F)cc3)c2)cc1	-1.5	-13.5	0.8	-2.3	-1.8	i
